Screening data as filed in PubChem.
In the library only some 1.7% were active in any assay of this set; here they are far more common.
DNMT1 block: human DNMT1 methyltransferase inhibitors, primary screen, biochemical, molecular beacon, fluorescence, HinP1I cleavage, uHTS | inhibition (reported as % activation of signal), % at 10 µM | actives 0.83% (n = 360,000) | AID 588458, 2011; in the data active means inhibition above about 50%
STEP inh: STEP phosphatase inhibitors, primary screen, biochemical, fluorescence intensity, uHTS | Tyrosine-protein phosphatase non-receptor type 5 (Homo sapiens), P54829 | inhibition, % at 20 µM | AID 588621, 2011 | actives 0.25% (n = 360,000) | recombinant STEP, OMFP fluorogenic substrate;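 active means inhibition at 20 µM, scaled per plate between control wells, above about 37%, limit read from the data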;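 further: 0% = DMSO with enzyme and substrate and 100% = substrate only without enzyme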
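System: STEP (striatal-enriched tyrosine phosphatase) enzyme, cell-free; medium: Bis-Tris pH 6.0 buffer with DTT, detergent; dosing: 20 µM, 1% DMSO; times: reaction 20 min, ambient temperature; detection: fluorescence, 480/540 nm; read-out basis: normalized % inhibition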
Scp1 inh: Scp-1 phosphatase inhibitors, primary screen, biochemical, colorimetric, uHTS; Recombinant Scp1, phosphopeptide, malachite green phosphate absorbance; Carboxy-terminal domain RNA polymerase II polypeptide A small phosphatase 1 (Homo …; AID 493091, 2011; actives 0.88% (n = 340,000); inhibition, % at 20 µM;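 active means inhibition above about 50% at 20 µM, limit read from the data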;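 further: plate controls were DMSO wells with enzyme for no effect and wells lacking enzyme for full effect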
Target sequence (Q9GZU7 76-261 limits assumed): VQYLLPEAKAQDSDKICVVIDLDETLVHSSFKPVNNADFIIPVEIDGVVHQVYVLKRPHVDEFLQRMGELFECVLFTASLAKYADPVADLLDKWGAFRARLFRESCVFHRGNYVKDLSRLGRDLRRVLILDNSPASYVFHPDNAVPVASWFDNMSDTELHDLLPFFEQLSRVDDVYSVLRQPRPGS
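Test system: SCP-1 phosphatase catalytic domain, residues 76-261 | Compound dosing: One concentration, 20 µM, with 1.0% DMSO | Schedule: 45 min room-temperature reaction, 5 min colour, 30 min stabiliser | Detection: Absorbance at 630 nm | Read-out basis: % inhibition of SCP-1 phosphate liberation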
SUMO1 PPI mod: modulators of SUMO1 protein-protein interactions, primary screen, biochemical, uHTS | Small ubiquitin-related modifier 1 (Homo sapiens), P63165 | SUMO1 binding to a labelled peptide, TR-FRET, 1 h | inhibition, % at 20 µM | actives 0.33% (n = 360,000) | AID 602429, 2012; in the data active means inhibition above about 37%
Target sequence (P63165 whole entry, looked up): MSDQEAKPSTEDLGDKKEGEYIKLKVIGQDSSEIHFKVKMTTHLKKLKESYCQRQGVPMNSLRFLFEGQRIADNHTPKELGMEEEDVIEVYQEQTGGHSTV
LMPTP inh: LMPTP phosphatase inhibitors, primary screen, biochemical, fluorescence intensity, uHTS; Low molecular weight phosphotyrosine protein phosphatase (Homo sapiens), P24666; recombinant LMPTP-A, OMFP fluorogenic substrate; inhibition, % at 20 µM; actives 0.22% (n = 360,000); AID 651560, 2012;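 active means compounds that cut the enzyme signal by at least half of the control window in the single-dose screen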;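 further: plate controls were DMSO wells with enzyme plus substrate for no effect and substrate without enzyme for full effect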
Target sequence (P24666 whole entry, looked up): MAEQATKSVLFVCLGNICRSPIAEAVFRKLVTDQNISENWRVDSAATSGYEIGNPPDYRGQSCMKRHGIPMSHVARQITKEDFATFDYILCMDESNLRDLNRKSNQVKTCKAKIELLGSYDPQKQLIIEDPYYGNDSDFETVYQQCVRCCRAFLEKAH
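Assay system: LMPTP-A enzyme. Input: 0.625 nM LMPTP-A final. Probe or stimulus: 400 µM OMFP. Compound dosing: single 20 µM dose. Schedule: 50 min dark incubation at room temperature. Detection: fluorescence intensity of OMFP turnover product. Read-out: percent inhibition versus substrate-only and uninhibited controls. Benchmarks: no-enzyme low control, uninhibited high control.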
* hit, by the source's call; x = no result shown.

SMILES	DNMT1 block	STEP inh	Scp1 inh	SUMO1 PPI mod	LMPTP inh
COc1ccc(NC(=O)c2nc3nccc(C)n3n2)cc1S(=O)(=O)N1CCOCC1	-4	2	1	8	-1
Cn1c(SCC(=O)Nc2nccs2)nnc1-c1ccccn1	0	1	-8	0	-1
O=C(COC(=O)c1cccc(S(=O)(=O)N2CCCCC2)c1)NCc1cccc(Cl)c1	2	-2	x	2	0
NC(=S)N=Nc1ccc(NN=C(N)N)cc1	6	84*	-14	27	41
Nc1nc(N)c(Cc2ccc(Cl)cc2Cl)c(N)n1	2	2	-7	-2	64*
O=C(COC(=O)c1cccc(O)c1)Nc1ccc(S(=O)(=O)N2CCOCC2)cc1	1	2	-6	6	-1
O=C(O)c1ccc2c(c1)[C@@H]1C=CC[C@@H]1[C@H](c1ccccn1)N2	111*	31	47	34	2
C[C@H](CO)N1C[C@H](C)[C@@H](CN(C)C(=O)NC2CCCCC2)Oc2ccc(NS(=O)(=O)c3ccccc3)cc2C1=O	-3	0	-3	1	-2
COc1ccc(N=Nc2ccc(O)c3ncccc23)cc1	71*	2	-7	51*	7
C[C@H](CO)N1C[C@H](C)[C@@H](CN(C)Cc2ccc3c(c2)OCO3)Oc2c(NC(=O)Cc3ccccc3)cccc2C1=O	3	3	-5	7	0
COc1cccc(-c2nc(-c3ccc(NC(=O)c4cccnc4)cc3)no2)c1	-10	-2	5	2	0
O=C(Cn1cnc2sc(-c3ccccc3)cc2c1=O)NCCc1ccccc1	26	1	22	6	1
N#Cc1c(N)nc2c(c1N)CC(COc1ccccc1)O2 (configuration not stated)	1	-8	1	2	-2
COCCNS(=O)(=O)c1cc(-c2nn(C)c(=O)c3ccccc23)ccc1C	2	2	-4	-1	0
O=C(NC1CCCC1)c1ccc(COc2ccccc2Br)o1	-2	1	4	12	1
CC(=O)Oc1cc2cccc(OC(C)=O)c(=O)c2c(OC(C)=O)c1OC(C)=O	59*	4	58*	-6	30
Cc1cccc(NC(=O)c2cc(-c3ccco3)nc3ccccc23)n1	5	4	1	10	0
Cc1ccc(-c2cc(C(=O)N3CCOCC3)c3ccccc3n2)o1	1	-3	-7	-7	0
CCCCCCCCCCCC1N=C(N)NC(CCCO)=C1C(=O)OC (configuration not stated)	-13	13	5	103*	4
C=C(C)C(=O)Oc1ccc(N=Nc2ccc(C)cc2)ccc1=O	95*	11	85*	48*	10
COc1ccc(C=NNc2ccc(S(=O)(=O)Nc3ccccc3C(=O)O)cc2[N+](=O)[O-])c(OC)c1	13	6	-5	56*	52*
O=C(NCc1ccccc1C(F)(F)F)c1cccc2c1C(=O)c1ccc(N3CCC(N4CCCCC4)CC3)cc1S2(=O)=O	-6	-5	x	50*	16
CC1=C(C(=O)N(C(C)C)C(C)C)CC(CC(=O)NCCc2ccccn2)C(=O)N1Cc1ccc(C(C)(C)C)cc1 (configuration not stated)	-3	-1	x	-1	-1
COc1ccc(NC(=O)C2C(c3ccc4c(c3)OCO4)=Nc3ccccc3N2C(C)=O)cc1 (configuration not stated)	x	x	x	-22	0
Cc1[nH]n(-c2ccccc2)c(=S)c1C=Nc1ccc([N+](=O)[O-])cc1	6	-4	74*	-7	-2
SMILES	DNMT1 block	STEP inh	Scp1 inh	SUMO1 PPI mod	LMPTP inh
COc1ccc(OC)c(NS(=O)(=O)c2c(C(=O)N3CCCCCC3)c(C)n(C)c2C)c1	2	-2	-5	-2	1
Cc1ccc(S(=O)(=O)N2CCOCC2)cc1C(=O)OCC(=O)Nc1ccc2[nH]c(=O)[nH]c2c1	2	-1	1	82*	2
O=C(Nc1ccccc1)C1CCCN1C(=O)Nc1ccccc1[N+](=O)[O-] (configuration not stated)	1	0	-4	-13	0
Nc1ccc2c(c1)C/C(=C/c1ccco1)C2=O	88*	10	73*	40*	67*
COc1ccc2nc(SCC(=O)NC3CC3)c(C#N)cc2c1	3	0	-6	-19	1
COc1ccc(/C=C2\SC(=S)N(c3cccnc3)C2=O)cc1	2	-1	-6	0	2
O=C(O)CN1C(=O)/C(=C\c2cn(-c3ccccc3)nc2-c2ccccc2)SC1=S	-3	9	22	-6	2
Nc1nn(-c2cccc(F)n2)cc1-c1ccccc1	2	-1	-3	47*	1
Fc1ccccc1-c1nc(NCCCN2CCOCC2)c2ccccc2n1	1	-4	-3	0	51*
Cc1ccc(C2CC(=O)N3CN(c4ccc(Br)cc4)CSC3=C2C#N)o1 (configuration not stated)	101*	13	-13	18	14
CCOC(=O)[C@H]1[C@H]2COc3ccc(Cl)cc3[C@@H]2N2C(=O)CN(Cc3ccco3)C(=O)[C@@]12C	8	-2	14	4	-1
O=C(COc1c(Br)cc(Br)c2cccnc12)Nc1ccccc1F	33	3	-11	47*	9
COCCCOc1ccnc(CS(=O)c2nc3ccccc3[nH]2)c1C (configuration not stated)	-4	74*	14	1	1
O=C(COC(=O)Cc1c(Cl)cccc1Cl)Nc1ccc2[nH]c(=O)[nH]c2c1	0	3	1	55*	0
Cc1ccc(C)c(S(=O)(=O)NCCOc2nc(NC(C)C)nc(NC(C)C)n2)c1	1	-1	0	0	0
O=C(O)CCn1c(-c2ccccn2)nc2ccccc21	26	2	11	2	-4
COc1ccc(/C=C/C(=O)N(C)C2(C)CCS(=O)(=O)C2)cc1 (configuration not stated)	3	-2	-3	-7	0
COc1cc(/C=N/NC(=O)c2ccc(O)cc2)ccc1OCC(=O)Nc1cccc([N+](=O)[O-])c1	4	8	4	93*	-1
CCc1cccc(NC(=O)Cc2cn(C)c3ccccc23)c1	-3	30	-13	2	3
CC(C)(C)N1C(=O)c2ccc(C(=O)O)cc2C1=O	0	0	-15	-3	-2
O=C(CCC(=O)N1CCN(c2ccccc2F)CC1)c1ccc(Cl)s1	-2	3	-5	-7	1
